Laboratory results published in ChEMBL document CHEMBL4033795, “Design, Synthesis, and Structure-Activity Relationship Study of 2-Oxo-3,4-dihydropyrimido[4,5- d]pyrimidines as New Colony Stimulating Factor 1 Receptor (CSF1R) Kinase Inhibitors” (J Med Chem, 2018).

Experiments:
[1] = target: Macrophage colony-stimulating factor 1 receptor (Homo sapiens, UniProt P07333); assay: Inhibition of recombinant human His-tagged CSF1R cytoplasmic domain (538 to 910 residues) expressed in baculovirus using tyr4 peptide as substrate after 1 hr by FRET-based Z'-Lyte assay
Chain of Macrophage colony-stimulating factor 1 receptor (P07333 whole entry, the tested form may be a part): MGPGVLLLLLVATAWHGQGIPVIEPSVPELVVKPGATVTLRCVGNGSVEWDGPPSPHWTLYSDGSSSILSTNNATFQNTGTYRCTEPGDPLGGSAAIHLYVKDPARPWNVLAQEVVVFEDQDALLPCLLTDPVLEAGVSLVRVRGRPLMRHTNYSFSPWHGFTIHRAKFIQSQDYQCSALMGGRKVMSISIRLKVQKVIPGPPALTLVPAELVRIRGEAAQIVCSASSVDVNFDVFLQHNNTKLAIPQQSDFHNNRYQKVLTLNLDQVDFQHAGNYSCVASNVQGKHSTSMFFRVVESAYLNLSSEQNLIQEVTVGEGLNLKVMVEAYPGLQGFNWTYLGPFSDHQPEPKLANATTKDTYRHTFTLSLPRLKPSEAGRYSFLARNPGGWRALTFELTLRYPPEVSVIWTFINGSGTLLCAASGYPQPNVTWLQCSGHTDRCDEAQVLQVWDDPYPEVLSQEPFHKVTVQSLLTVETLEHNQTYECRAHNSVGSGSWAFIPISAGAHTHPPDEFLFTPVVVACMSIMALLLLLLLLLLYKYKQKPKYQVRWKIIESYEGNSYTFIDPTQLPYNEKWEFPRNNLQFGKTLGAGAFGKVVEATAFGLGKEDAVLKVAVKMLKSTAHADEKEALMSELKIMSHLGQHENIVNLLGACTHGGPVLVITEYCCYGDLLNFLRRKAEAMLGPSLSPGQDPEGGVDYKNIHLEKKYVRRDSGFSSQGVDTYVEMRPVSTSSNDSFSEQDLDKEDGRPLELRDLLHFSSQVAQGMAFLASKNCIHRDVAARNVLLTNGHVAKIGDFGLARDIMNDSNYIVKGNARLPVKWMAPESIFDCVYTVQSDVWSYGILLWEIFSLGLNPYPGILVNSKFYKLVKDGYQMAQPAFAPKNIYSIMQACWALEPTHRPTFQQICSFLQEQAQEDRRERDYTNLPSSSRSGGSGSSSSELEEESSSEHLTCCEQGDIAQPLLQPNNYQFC
Outline: (§1)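 Z′-Lyte FRET assay with CSF1R or EGFR and 2 μM Tyr4 peptide substrate in 1× kinase buffer. ATP was supplied as a 100 μM solution, a stock and not the final concentration. Compounds were 3-fold serially diluted in DMSO. Reaction ran 1 h at room temperature, followed by 1 h development and a stop reagent. Phospho-peptide, no-ATP and DMSO controls were included. IC50 by curve fitting; mean of at least three independent experiments.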

[2] = target: Epidermal growth factor receptor (Homo sapiens, UniProt P00533); assay: Inhibition of recombinant human wild type GST-tagged EGFR cytoplasmic domain (668 to 1210 residues) expressed in baculovirus using tyr4 peptide as substrate after 1 hr by FRET-based Z'-Lyte assay
Chain of Epidermal growth factor receptor (P00533 whole entry, the tested form may be a part): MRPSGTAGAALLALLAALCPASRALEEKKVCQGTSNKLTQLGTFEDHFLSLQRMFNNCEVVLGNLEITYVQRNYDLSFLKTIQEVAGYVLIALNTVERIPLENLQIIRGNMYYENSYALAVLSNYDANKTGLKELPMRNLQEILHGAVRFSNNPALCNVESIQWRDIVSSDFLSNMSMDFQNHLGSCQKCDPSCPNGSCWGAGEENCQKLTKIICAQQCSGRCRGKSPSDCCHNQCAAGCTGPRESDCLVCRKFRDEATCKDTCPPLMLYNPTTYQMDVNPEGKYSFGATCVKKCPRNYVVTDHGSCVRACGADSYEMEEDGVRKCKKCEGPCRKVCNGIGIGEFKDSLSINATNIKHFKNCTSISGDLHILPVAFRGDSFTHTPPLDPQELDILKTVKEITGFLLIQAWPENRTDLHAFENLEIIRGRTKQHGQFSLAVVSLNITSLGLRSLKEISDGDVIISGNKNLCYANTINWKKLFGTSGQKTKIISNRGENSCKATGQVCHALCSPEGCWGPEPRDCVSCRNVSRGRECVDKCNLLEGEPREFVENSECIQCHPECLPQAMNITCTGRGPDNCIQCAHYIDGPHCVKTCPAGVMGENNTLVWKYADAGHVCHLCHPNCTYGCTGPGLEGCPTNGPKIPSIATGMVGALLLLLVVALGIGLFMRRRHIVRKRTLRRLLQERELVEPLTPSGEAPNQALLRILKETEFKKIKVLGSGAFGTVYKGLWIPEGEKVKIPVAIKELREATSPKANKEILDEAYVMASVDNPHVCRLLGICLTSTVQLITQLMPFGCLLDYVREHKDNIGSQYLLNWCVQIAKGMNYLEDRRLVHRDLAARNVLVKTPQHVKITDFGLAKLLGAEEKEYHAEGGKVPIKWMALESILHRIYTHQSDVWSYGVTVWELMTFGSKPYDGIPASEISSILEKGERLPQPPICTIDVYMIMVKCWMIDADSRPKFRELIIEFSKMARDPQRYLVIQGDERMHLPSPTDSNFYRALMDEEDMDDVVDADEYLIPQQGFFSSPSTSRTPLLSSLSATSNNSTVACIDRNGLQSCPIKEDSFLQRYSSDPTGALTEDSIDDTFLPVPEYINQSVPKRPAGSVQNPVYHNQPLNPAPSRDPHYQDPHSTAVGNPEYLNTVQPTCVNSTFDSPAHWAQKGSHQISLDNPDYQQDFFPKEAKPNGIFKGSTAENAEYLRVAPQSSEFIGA

[3] = species on record: Homo sapiens; assay: Selectivity ratio of IC50 for recombinant human wild type GST-tagged EGFR cytoplasmic domain (668 to 1210 residues) expressed in baculovirus to IC50 for recombinant human His-tagged CSF1R cytoplasmic domain (538 to 910 residues) expressed in baculovirus; outline: as §1
[4] = tested on: Rattus norvegicus; assay: AUC (0 to infinity) in Sprague-Dawley rat at 25 mg/kg administered via oral gavage measured up to 72 hrs by LC/MS analysis; type: ADME, organism-based; design: dose 25 mg/kg, route oral, time infinity; conditions: in vivo
Outline: (§2)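 Male Sprague-Dawley rats, 4–6 weeks old, acclimatised 1 week, were dosed iv at 5 mg/kg or by oral gavage at 25 mg/kg. Vehicle was 2% DMSO, 4% EtOH, 4% castor oil, 90% H2O. Blood was drawn by orbital sinus puncture from 2 min to 72 h into heparinized tubes. Plasma was assayed by LC/MS with propranolol as internal standard. Three animals per group.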

[5] = AUC (0 to infinity) in Sprague-Dawley rat at 5 mg/kg, iv measured up to 72 hrs by LC/MS analysis; type: ADME, organism-based; design: dose 5 mg/kg, time infinity, route intravenous; conditions: in vivo; outline: as §2
[6] = Cmax in Sprague-Dawley rat at 25 mg/kg administered via oral gavage measured up to 72 hrs by LC/MS analysis; type: ADME, organism-based; design: dose 25 mg/kg, route oral; conditions: in vivo; outline: as §2
[7] = Half life in Sprague-Dawley rat at 25 mg/kg administered via oral gavage measured up to 72 hrs by LC/MS analysis; type: ADME, organism-based; conditions: in vivo; outline: as §2
[8] = Half life in Sprague-Dawley rat at 5 mg/kg, iv measured up to 72 hrs by LC/MS analysis; type: ADME, organism-based; conditions: in vivo; outline: as §2
[9] = tested on: Rattus norvegicus; assay: Apparent clearance in Sprague-Dawley rat at 25 mg/kg administered via oral gavage measured up to 72 hrs by LC/MS analysis; type: ADME, organism-based; conditions: in vivo, iv, 5 mg/kg, in the assay text read “5 mg/kg administered intravenously” for “25 mg/kg administered via oral gavage”; outline: as §2
[10] = Oral bioavailability in Sprague-Dawley rat at 25 mg/kg administered via gavage measured up to 72 hrs by LC/MS analysis; type: ADME, organism-based; conditions: in vivo; outline: as §2

SMILES | IC50 [1] [µM] | IC50 [2] [µM] | Ratio IC50 [3] | AUC [4] [µg·h/mL] | AUC(0-inf) [5] [µg·h/mL] | Cmax [6] [µg/mL] | half-life [7] [h] | half-life [8] [h] | CL(app) [9] [L/h/kg] | bioavailability [10] [%]
CCC(=O)N1CC[C@H](N2C(=O)N(c3cccc(OC)c3)Cc3cnc(Nc4ccc(N5CCN(C)CC5)c(C)c4)nc32)C1 | 0.0045 | 0.417 | 92 | – | – | – | – | – | – | –
CCC(=O)N1CC[C@H](N2C(=O)N(c3cc(OC)ccc3F)Cc3cnc(Nc4ccc(N5CCN(C)CC5)c(C)c4)nc32)C1 | 0.002 | 0.362 | 99 to 200 | 1.63 | 1.9 | 0.396 | 1.6 | 2.3 | 2.64 | 17.1
CCC(=O)N1CC[C@H](N2C(=O)N(c3cc(OC)ccc3Cl)Cc3cnc(Nc4ccc(N5CCN(C)CC5)c(C)c4)nc32)C1 | 0.0021 | – | – | 5.311 | 2.77 | 0.988 | 1.89 | 3.48 | 1.84 | 38.6
CCC(=O)N1CC[C@H](N2C(=O)N(c3cccc(OC)c3Cl)Cc3cnc(Nc4ccc(N5CCN(C)CC5)c(C)c4)nc32)C1 | 0.0044 | 0.413 | 99 to 200 | – | – | – | – | – | – | –
CCCN1CC[C@H](N2C(=O)N(c3ccccc3Cl)Cc3cnc(Nc4ccc(N5CCN(C)CC5)c(C)c4)nc32)C1 | 0.181 | 0.0528 | – | – | – | – | – | – | – | –
CCC(=O)N1CC[C@H](N2C(=O)N(c3ccccc3F)Cc3cnc(Nc4ccc(N5CCN(C)CC5)c(C)c4)nc32)C1 | 0.0052 | 0.0176 | – | – | – | – | – | – | – | –
Cc1cc(Nc2ncc3c(n2)N([C@H]2CCN(C(=O)CN(C)C)C2)C(=O)N(c2ccccc2Cl)C3)ccc1N1CCN(C)CC1 | 0.0227 | 0.0266 | – | – | – | – | – | – | – | –
CCC(=O)N1CC[C@H](N2C(=O)N(c3cc(OC)ccc3F)Cc3cnc(Nc4ccc(N5CCN(C)CC5)cc4)nc32)C1 | 0.0136 | 1.1 | – | – | – | – | – | – | – | –
CCC(=O)N1CC[C@H](N2C(=O)N(c3cc(OC)ccc3F)Cc3cnc(Nc4ccc(N5CCN(C)CC5)c(C(F)(F)F)c4)nc32)C1 | 0.0319 | 3.4 | – | – | – | – | – | – | – | –
CCC(=O)N1CC[C@H](N2C(=O)N(c3cccc(OC)c3F)Cc3cnc(Nc4ccc(N5CCN(C)CC5)c(C)c4)nc32)C1 | 0.0045 | 0.421 | 99 to 200 | – | – | – | – | – | – | –
CCC(=O)N1CC[C@H](N2C(=O)N(c3cc(OC)ccc3F)Cc3cnc(Nc4ccc(N5CCOCC5)c(C)c4)nc32)C1 | 0.0252 | 0.626 | – | – | – | – | – | – | – | –
